Results on ten compounds are retold here after ChEMBL document CHEMBL1156158, “Praziquantel analogs with activity against juvenile Schistosoma mansoni” (Bioorg Med Chem Lett, 2010).

The structures appear in SMILES notation. Converted amounts (≈) assume the structure as drawn. The source made the active and inactive calls. The rule behind the calls is not given here.

The IC50 is the concentration at which inhibition is half-maximal.

Data set [1] has as its system Schistosoma mansoni. As to the kind of experiment: Antischistosomal activity against adult Schistosoma mansoni assessed as motility reduction at 10 ug/ml after 120 hrs. It counts as functional. Also on record: scale not given: the % may be the effect or the level left. The method in brief: (§1)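 Adult worms were recovered from infected mice by portal perfusion with warm DMEM containing 2 mM L-glutamine, penicillin/streptomycin, 20 mM Hepes and heparin. Host red cells were removed and the worms moved to DMEM with 10% FCS, glutamine and antibiotics. Compounds were added from 10 mg/mL DMSO stocks. At 120 h, motility disturbances and morphological changes were scored.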

The test system of data set [2] is Schistosoma mansoni. In words: Antischistosomal activity against adult Schistosoma mansoni assessed as morphological changes at 10 ug/ml after 120 hrs. Type of data set: functional, organism-based. The method in brief: as §1
The subject of data set [3] is Schistosoma mansoni. In words: Antischistosomal activity in adult Schistosoma mansoni infected in mouse assessed as total worm reduction at 400 mg/kg, po after 28 days. Type of data set: functional. Also on record: scale not given: the % may be the effect or the level left. An outline of the steps:
(§2)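 Mice were infected with about 80 cercariae on day 0. A single oral dose was given, dissolved or suspended in 3% ethanol/7% Tween 80 vehicle: groups of three mice on day 21 (juvenile) and groups of five on day 49 (adult). Mice were killed by CO₂ 28 days after treatment and dissected for total and female worm counts versus vehicle controls. Medians were compared by Kruskal–Wallis test.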

Data set [4] relates to Schistosoma mansoni. As to the kind of experiment: Antischistosomal activity in adult Schistosoma mansoni infected in mouse assessed as female worm reduction at 400 mg/kg, po after 28 days. It counts as functional. Also noted: scale not given: the % may be the effect or the level left. An outline of the steps: as §2
The subject of data set [5] is Schistosoma mansoni. In words: Antischistosomal activity in juvenile Schistosoma mansoni infected in mouse assessed as total worm reduction at 200 mg/kg, po after 28 days. Also on record: scale not given: the % may be the effect or the level left. It counts as functional. The method in brief: (§3)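 Mice infected with ca. 80 S. mansoni cercariae on day 0; single oral dose given on day 21 post-infection (juvenile stage) in 3% ethanol/7% Tween 80 vehicle, groups of three mice. Sacrificed by CO₂ 28 days post-treatment and dissected; total and female worm reduction rates versus vehicle controls, Kruskal–Wallis test comparing medians.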

In data set [6] the test system is Schistosoma mansoni. As to the kind of experiment: Antischistosomal activity in juvenile Schistosoma mansoni infected in mouse assessed as female worm reduction at 200 mg/kg, po after 28 days. Also noted: scale not given: the % may be the effect or the level left. Type of data set: functional. The method in brief:
as §3

The test system of data set [7] is Schistosoma mansoni. As to the kind of experiment: Antischistosomal activity in juvenile Schistosoma mansoni infected in mouse assessed as total worm reduction at 400 mg/kg, po after 28 days. Type of data set: functional. Also on record: scale not given: the % may be the effect or the level left. An outline of the steps: as §2
The test system of data set [8] is Schistosoma mansoni. As to the kind of experiment: Antischistosomal activity in juvenile Schistosoma mansoni infected in mouse assessed as female worm reduction at 400 mg/kg, po after 28 days. Also on record: scale not given: the % may be the effect or the level left. Type of data set: functional. The method in brief:
as §2

The test system of data set [9] is Liver microsomes. In words: Metabolic stability in human liver microsomes at 1 uM after 120 mins by LC-MS/MS. It counts as ADME, Microsome. To be noted: 2 h. The method in brief: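 Compound at 1 µM was incubated at 37 °C with 0.5 mg/mL microsomes. Reactions were started with an NADPH-regenerating system and stopped with ice-cold MeOH. Loss of parent compound over 120 min was followed by LC–MS/MS.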

Data set [10] relates to Schistosoma mansoni. In words: Antischistosomal activity against adult Schistosoma mansoni. It counts as functional, organism-based.

On to `O=C1CN(C(=O)[C@H]2CC[C@]3(CC2)OO[C@]2(O3)C3CC4CC(C3)CC2C4)CCN1`, for which the Activity in data set [1] is given as 0%; in data set [3] it was 1%; in data set [4] it was 13%; in data set [5] it was 85%; in data set [6], 85%. In [2], the result was inactive.

With `O=C(C1CCC(F)(F)CC1)N1CC(=O)N2CCc3ccccc3C2C1` (stereo not drawn), the Activity is reported as 25% in data set [1]; 38% in data set [7]; 44% in data set [8]; 40% in [3]; 39% in data set [4]. In data set [2], the outcome was Active. Further, the Stability result in [9] is reported as “Stable”.

For `O=C(N1CCNCC1)N1CC(=O)N2CCc3ccccc3C2C1` (stereo not drawn), the Activity stood at 0% in data set [1]; 25% in [7]; 23% in data set [8]; 0% in data set [3]; 0% in [4]. Further, in data set [2], the outcome was inactive.

On to `O=C(C1CCCCC1)N1CC(=O)N2CCc3ccccc3C2C1` (stereo not drawn) [PRAZIQUANTEL], for which the Activity in data set [1] came to 100%; in data set [7], 7%; in [8], 18%; in [3], 96%; in data set [4], 98%. In [2], the outcome was Active. This compound displayed an IC50 in [10] of 0.37 µg/mL (≈ 1.18 µM).

As for `O=C1CN(C(=O)[C@H]2CC[C@]3(CC2)OO[C@]2(O3)C3CC4CC(C3)CC2C4)CC2c3ccccc3CCN12` (stereo partly drawn), the Activity in data set [1], in [7], in [8], in [3] and in [4] was 0% throughout. In data set [2], the result was inactive.

On to `O=C(N1CCCCC1)N1CC(=O)N2CCc3ccccc3C2C1` (stereo not drawn), for which the Activity in [1] was found to be 38%; in data set [7] it was 27%; in [8], 34%; in [3] it was 1%; in data set [4], 9%. The outcome in data set [2] was Active.

For `O=C(N1CCC(F)(F)CC1)N1CC(=O)N2CCc3ccccc3C2C1` (stereo not drawn), the Activity in [1] turned out to be 0%; in [7], 38%; in data set [8], 38%; in data set [3] it was 12%; in [4], 0%. In data set [2], the outcome was inactive. Further, the Stability result in data set [9] is given as “Stable”.

On to `O=C1CN(C(=O)C23CC4CC(CC(C4)C2)C3)CC2c3ccccc3CCN12` (stereo not drawn), for which the Activity came out at 0% in data set [1]; 42% in [7]; 56% in [8]; 0% in data set [3]; 0% in [4]. Also, in [2], the result was inactive.

In the case of `O=C1CCC(C(=O)N2CC(=O)N3CCc4ccccc4C3C2)CC1` (racemic), the Activity in [1] is given as 0%; in [7], 25%; in data set [8], 41%; in data set [3], 79%; in data set [4] it was 81%. Besides, the outcome in [2] was Active.

As for `O=C(N1CCOCC1)N1CC(=O)N2CCc3ccccc3C2C1` (stereo not drawn), the Activity was found to be 0% in data set [1]; 14% in data set [7]; 22% in data set [8]; 0% in [3]; 0% in data set [4]. Further, in [2], the result was inactive.
